The values that follow come from ChEMBL document CHEMBL1150328, “Acetic acid aldose reductase inhibitors bearing a five-membered heterocyclic core with potent topical activity in a visual impairment rat model” (J Med Chem, 2008).

Activity calls are given as the source filed them. The rule behind the calls is not given here.

A word on the IC50: it is the concentration that inhibits the measured activity by half.

The nature of assay [1]: (§1) Inhibition of ALR2 in Sprague-Dawley rat lens by spectrophotometry. It counts as tissue-based, Lens of camera-type eye. An outline of the steps: (§2)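 Rat lens extract, ammonium sulfate fractionated and dialyzed. 30 °C, 0.1 M sodium phosphate pH 6.2 with 0.25 mL 10 mM D,L-glyceraldehyde and 0.25 mL 0.104 mM NADPH in 1 mL total. Preincubated 10 min without substrate, then read 5 min at 340 nm against a substrate-free blank. Screened at 10^-4 M, then 10^-5 to 10^-8 M. IC50 by linear regression of log-dose curve, ≥4 concentrations.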

Assay [2] is described as follows: Inhibition of ALR1 in Sprague-Dawley rat kidney by spectrophotometry. It counts as tissue-based. An outline of the steps:
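Rat kidney enzyme from 3 vol 10 mM sodium phosphate pH 7.2 homogenate (0.25 M sucrose, EDTA, β-mercaptoethanol), 40-75% ammonium sulfate cut, dialyzed. 37 °C, 0.25 mL 20 mM sodium D-glucuronate, 0.25 mL 0.12 mM NADPH, 0.1 M phosphate pH 7.2, 1 mL total. NADPH oxidation followed at 340 nm against a substrate-free blank.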

In assay [3] the test system is Rattus norvegicus. The experiment in a line: Prevention of cataract development in severely galactosemic Sprague-Dawley Albino rat administered four timely daily as 3% eye-drop solution in precorneal region for 21 days. The assay is classed as functional, organism-based. The method in brief: (§3)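 Sprague-Dawley rats, 45-55 g, on 50% D-galactose chow, 15 per group. Both eyes dosed four times daily with 3% eye-drops or vehicle, starting one day before the diet switch. Lenses examined by slit-lamp after 1% atropine dilation at baseline and days 6, 8, 10, 14, 21. Graded stages 0-4, animals per stage counted, Mann-Whitney U-test.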

The test system of assay [4] is Rattus norvegicus. Description: Prevention of cataract development in severely galactosemic Sprague-Dawley Albino rat assessed as lens opacification administered four timely daily as 3% eye-drop solution in precorneal region for 21 days by slit-lamp microscopy. It counts as functional, organism-based. The following applies: Lens of camera-type eye. An outline of the steps: as §3

In assay [5] the test system is Rattus norvegicus. The experiment in a line: Prevention of cataract development in severely galactosemic Sprague-Dawley Albino rat assessed as lens opacification administered four timely daily as 3% eye-drop solution in precorneal region for 11 days by slit-lamp microscopy. The following applies: Lens of camera-type eye. It counts as functional, organism-based.
Assay [6] has as its system Rattus norvegicus. Description: Prevention of cataract development in severely galactosemic Sprague-Dawley Albino rat assessed as lens opacification administered four timely daily as 3% eye-drop solution in precorneal region for 12 days by slit-lamp microscopy. It counts as functional, organism-based. The following applies: Lens of camera-type eye.
Assay [7] has as its system Rattus norvegicus. Description: Prevention of cataract development in severely galactosemic Sprague-Dawley Albino rat assessed as lens opacification administered four timely daily as 3% eye-drop solution in precorneal region for 13 days by slit-lamp microscopy. The assay is classed as functional, organism-based. Conditions: Lens of camera-type eye.
The test system of assay [8] is Rattus norvegicus. The experiment in a line: Prevention of cataract development in severely galactosemic Sprague-Dawley Albino rat assessed as lens opacification administered four timely daily as 3% eye-drop solution in precorneal region for 14 days by slit-lamp microscopy. The assay is classed as functional, organism-based. The following applies: Lens of camera-type eye. An outline of the steps:
as §3

Assay [9] has as its system Rattus norvegicus. Description: Prevention of cataract development in severely galactosemic Sprague-Dawley Albino rat assessed as lens opacification administered four timely daily as 3% eye-drop solution in precorneal region for 15 days by slit-lamp microscopy. The following applies: Lens of camera-type eye. It counts as functional, organism-based.
For assay [10], the system named is Rattus norvegicus. The experiment in a line: Prevention of cataract development in severely galactosemic Sprague-Dawley Albino rat assessed as lens opacification administered four timely daily as 3% eye-drop solution in precorneal region for 16 days by slit-lamp microscopy. Conditions: Lens of camera-type eye. It counts as functional, organism-based.
Assay [11] relates to Rattus norvegicus. The experiment in a line: Prevention of cataract development in severely galactosemic Sprague-Dawley Albino rat assessed as lens opacification administered four timely daily as 3% eye-drop solution in precorneal region for 17 days by slit-lamp microscopy. It counts as functional, organism-based. Conditions: Lens of camera-type eye.
Assay [12] concerns Rattus norvegicus. Description: Prevention of cataract development in severely galactosemic Sprague-Dawley Albino rat assessed as lens opacification administered four timely daily as 3% eye-drop solution in precorneal region for 18 days by slit-lamp microscopy. The assay is classed as functional, organism-based. Conditions: Lens of camera-type eye.
The species entered for assay [13] is Rattus norvegicus. Described as §1. It counts as tissue-based. Conditions: Lens of camera-type eye. The method in brief: as §2
For assay [14], the species on record is Rattus norvegicus. Description: Inhibition of ALR2 in Sprague-Dawley rat lens at >100 uM by spectrophotometry. The following applies: Lens of camera-type eye. It counts as tissue-based. The method in brief:
as §2

Assay [15] relates to Rattus norvegicus. The experiment in a line: Prevention of cataract development in severely galactosemic Sprague-Dawley Albino rat assessed as lens opacification administered four timely daily as 3% eye-drop solution in precorneal region for 19 days by slit-lamp microscopy. The assay is classed as functional, organism-based. Conditions: Lens of camera-type eye.
Assay [16] deals with Rattus norvegicus. Description: Prevention of cataract development in severely galactosemic Sprague-Dawley Albino rat assessed as lens opacification administered four timely daily as 3% eye-drop solution in precorneal region for 20 days by slit-lamp microscopy. It counts as functional, organism-based. The following applies: Lens of camera-type eye.

`O=C(O)Cc1nc(Cc2ccc(F)cc2)no1`: the IC50 in assay [1] is 21.7 µM; in assay [2], more than 10 µM.
Regarding `O=C(O)Cc1nc(Cc2ccccc2)no1`, the IC50 in assay [1] was 28.4 µM; in [2], more than 10 µM.
`COc1ccc(-c2nc(CC(=O)O)co2)cc1`: in assay [1], it took 54.8 µM to reach half-maximal inhibition (IC50).
Regarding `O=C(O)Cc1nc(-c2ccc(Br)cc2)no1`, the concentration for half-maximal inhibition (IC50) was 0.69 µM in assay [1] and more than 10 µM in assay [2].
For `COc1ccc(Cc2noc(CC(=O)O)n2)cc1`, in that order: 8.18 µM and more than 10 µM.
Consider `Cc1ccc(-c2noc(CC(=O)O)n2)cc1`, for which the IC50 is 2.5 µM in assay [1] and more than 10 µM in assay [2].
For the compound `COc1ccc(-c2noc(CC(=O)O)n2)cc1`, the figures for the IC50 in assay [1] and in assay [2] were 0.27 µM and more than 10 µM, respectively. Also, the outcome with Rattus norvegicus [3], with Rattus norvegicus [4], with Rattus norvegicus [5], with Rattus norvegicus [6], in the assay on Rattus norvegicus [7] and in the assay on Rattus norvegicus [8] was Active. For the same compound, the outcome with Rattus norvegicus [9], with Rattus norvegicus [10], with Rattus norvegicus [11] and with Rattus norvegicus [12] was Active.
Turning to `O=C(O)Cc1nc(-c2cccc([N+](=O)[O-])c2)no1`, the concentration for half-maximal inhibition (IC50) in assay [1] was 0.71 µM; in [2], more than 10 µM.
In the case of `O=C(O)Cc1nc(Cc2ccc(Br)cc2)no1`, the IC50 in [1] is 1.66 µM; in assay [2] it was more than 10 µM.
In the same order, the values of `Cc1ccc(Cc2noc(CC(=O)O)n2)cc1` are 5.29 µM and more than 10 µM.
Turning to `O=C(O)Cc1nc(Cc2ccc(C(F)(F)F)cc2)no1`, the IC50 in assay [1] was 6.3 µM; in assay [2] it was more than 10 µM.
`O=C(O)Cc1nc(Cc2cccc([N+](=O)[O-])c2)no1`: the IC50 in assay [1] was 0.3 µM; in [2], more than 10 µM.
In the case of `O=C(O)Cc1coc(-c2ccccc2)n1`, the outcome in the assay listed under Rattus norvegicus [13] was inactive. Also, the result in the assay filed under Rattus norvegicus [14] was Active.
For `Cc1ccc(-c2nc(CC(=O)O)co2)cc1`, in that order: “inactive” and “Active”.
As to `O=C(O)Cc1nc(-c2ccc(F)cc2)no1`, the IC50 is 8.43 µM in [1] and more than 10 µM in [2].
Regarding `O=C(O)Cc1coc(-c2ccc(F)cc2)n1`, in the assay filed under Rattus norvegicus [13], the result was inactive. Besides, in the assay filed under Rattus norvegicus [14], the outcome was Active.
Regarding `O=C(O)Cc1nc(-c2ccccc2)no1`, the IC50 in assay [1] was 3.33 µM; in assay [2] it was more than 10 µM.
For the compound `COc1ccc2c(C(=S)N(C)CC(=O)O)cccc2c1C(F)(F)F` [TOLRESTAT], the IC50 is 0.05 µM in [1] and more than 10 µM in [2]. Also, the result in the assay with Rattus norvegicus [4], in the assay with Rattus norvegicus [5], in the assay with Rattus norvegicus [6], in the assay on Rattus norvegicus [7], with Rattus norvegicus [8] and with Rattus norvegicus [9] was Active. In addition, the result in the assay on Rattus norvegicus [10], in the assay on Rattus norvegicus [11], in the assay on Rattus norvegicus [12], with Rattus norvegicus [15] and in the assay with Rattus norvegicus [16] was Active.
As to `O=C(O)Cc1nc(Cc2ccc(Cl)cc2)no1`, the values for the IC50 in assay [1] and in assay [2] were 5.11 µM and more than 10 µM, respectively.
For `O=C(O)Cc1nc(-c2ccc(Br)cc2F)no1`, the IC50 is 2 µM in assay [1] and more than 10 µM in assay [2].
For `O=C(O)Cc1nc(Cc2ccc(Br)cc2F)no1`, in that order: 0.36 µM and more than 10 µM.
As for `O=C(O)Cc1nc(-c2ccc(Cl)cc2)no1`, the IC50 in assay [1] was 3.95 µM; in [2] it was more than 10 µM.
`O=C(O)Cc1nc(-c2ccc(C(F)(F)F)cc2)no1`: the IC50 in [1] was 1.08 µM; in [2], more than 10 µM.
